aDG glyco up: alpha-DG glycosylation activation. activation, % at 10 µM. Pro5-aDG cells, alpha-DG glycosylation AlphaScreen (IIH6); 0% Pro5, 100% B10-LARGE cell signal. 360,000 compounds, 0.22% hits;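 active = activation of at least 8% versus controls, or a plate z-score of at least 8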;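 also: Pro5 are CHO cells carrying HIG-tagged alpha-DG that lacks glycosylation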
MPTP inh: permeability transition pore inhibition. inhibition, % at 10 µM. 360,000 compounds, 1.4% hits. isolated mouse mitochondria, Ca2+ swelling absorbance, 30 min;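 active = inhibition of 50% or more, scaled per plate between neutral and stimulator controls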;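 also: 0% = DMSO wells given calcium and 100% = 1 mM EGTA wells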
ADAM10 inh: ADAM10 inhibition, QFRET primary screen | O14672 | 370,000 compounds, 0.62% hits | recombinant ADAM10, EDANS/DABCYL FRET peptide cleavage, 3 h | inhibition, % at 7 µM | AID 720582;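 active = inhibition above a per-campaign cutoff equal to the mean of compounds falling between control-based bounds plus 3 SD, cut at about 20% in these data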;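 also: 0% = DMSO wells while the 100% control is not disclosed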
Target sequence (O14672 214-748 limits assumed): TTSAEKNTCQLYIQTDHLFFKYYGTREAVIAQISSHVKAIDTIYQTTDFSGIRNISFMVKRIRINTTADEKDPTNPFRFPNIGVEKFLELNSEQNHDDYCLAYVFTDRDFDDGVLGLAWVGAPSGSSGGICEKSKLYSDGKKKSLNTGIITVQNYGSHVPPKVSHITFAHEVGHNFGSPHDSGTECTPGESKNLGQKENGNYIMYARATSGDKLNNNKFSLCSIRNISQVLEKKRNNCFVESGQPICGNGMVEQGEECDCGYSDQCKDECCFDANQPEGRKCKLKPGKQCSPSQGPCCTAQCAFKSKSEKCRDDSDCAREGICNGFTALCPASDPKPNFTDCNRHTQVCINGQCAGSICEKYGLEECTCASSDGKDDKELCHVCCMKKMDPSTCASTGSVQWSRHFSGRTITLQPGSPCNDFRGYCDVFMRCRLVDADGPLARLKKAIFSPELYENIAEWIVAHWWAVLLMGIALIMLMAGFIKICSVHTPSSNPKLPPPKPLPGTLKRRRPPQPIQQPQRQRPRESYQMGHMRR
V-ATPase pH: yeast V-ATPase proton transport regulation by pHLuorin | 350,000 compounds, 0.37% hits | AID 504577 | response, % at 10 µM | S. cerevisiae, pHLuorin cytosolic pH fluorescence; in the data active = response mostly above about 7.3%, no sharp cut-off; inactive = mostly below about 5.4%; also: actives read high
ADAM17 inh: ADAM17 inhibition, QFRET primary screen. 370,000 compounds, 0.83% hits. P78536. recombinant ADAM17, EDANS/DABCYL FRET peptide cleavage. inhibition, % at 6.95 µM;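 active = inhibition above the mean of compounds lying between control limits plus 3 SD, set per campaign, cut at about 8.5% in these data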;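 also: 0% = DMSO-only wells as the low control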
Hep lipid drop: hepatic lipid droplet formation modulation | 240,000 compounds, 0.4% hits | inhibition, % at 6.5 µM | AML12 mouse hepatocytes, oleate lipid droplets, BODIPY imaging;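 active = lipid droplet intensity inhibited by at least 50%, with more than 500 cells counted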
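Assay system: AML12 hepatocytes (mouse) / Also added: 100 µM oleic acid challenge / Times: overnight treatment with compound plus oleate / Detection: high-content imaging of BODIPY-stained droplets and DAPI nuclei / Evaluation: % inhibition of lipid droplet signal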
MPTP counter: mitochondrial membrane potential, counter-screen; shares compounds with MPTP inh; isolated mitochondria, Rhodamine 123 fluorescence; inhibition, % at 10 µM; 5,000 compounds, 78% hits; in the data active = inhibition above about 22%;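 also: 0% = DMSO vehicle and 100% = positive control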
MPTP abs DR: dose response confirmation of mitochondrial permeability transition pore inhibitors. shares compounds with MPTP inh. isolated mitochondria swelling, absorbance. IC50, µM. 780 compounds, 58% hits. AID 651561; in the data active = IC50 below about 20 µM
MPTP counter DR: MPTP inhibitor counter-screen activity, dose response | shares compounds with MPTP inh | isolated mitochondria counterscreen, fluorescence read-out | IC50, µM | 780 compounds, 49% hits; in the data active = IC50 below about 80 µM
The depositor's hits bear a star; i = inactive; / = not tested or not shown. An excerpt weighted towards active compounds, which were near 3.1% of everything screened.

SMILES | aDG glyco up | MPTP inh | ADAM10 inh | V-ATPase pH | ADAM17 inh | Hep lipid drop | MPTP counter | others
CCc1cc2c(=O)c(-c3cnn(-c4ccccc4)c3)c(C)oc2cc1OCC(=O)Nc1cccc(C)c1 | 0 | 3 | -8 | 4 | -2 | 3 | /
N#C/C(=N\Nc1ccc(F)cc1)C(=N)N1CCCCC1 | 0 | 1 | 10 | 0 | -5 | 5 | /
CC(=O)c1cc(Cl)ccc1OC(=O)c1ccco1 | 0 | 2 | 3 | 3 | -7 | 11 | /
O=C(NCCN1CCOCC1)c1ccc(Cl)c(S(=O)(=O)N2CCCC2)c1 | 0 | 0 | 2 | -1 | 1 | 1 | /
O=C(/C=C/c1cccc([N+](=O)[O-])c1)NCc1ccccc1 | 1 | -1 | -3 | 4 | 3 | -7 | /
O=C(Nc1cccc([N+](=O)[O-])c1)NC1CCCCCCC1 | 1 | 80* | 4 | -2 | 2 | -11 | 95*
O=C(Nc1ccc2c(c1)OCO2)N1CCCC1 | 0 | 82* | -2 | 0 | -3 | -11 | 85*
CC(C(=O)Nc1ccccc1)c1ccc(-c2ccccc2)c(F)c1 (stereo unspecified) | 7 | 86* | / | 5 | / | 14 | 122*
O=C(Nc1ccccc1)Nc1ccccc1NS(=O)(=O)c1cccs1 | 0 | 61* | 2 | 1 | 1 | -12 | 65*
CCOC(=O)CC1CCCCN1C(=O)c1cc(COc2cccc3cnccc23)on1 (stereo unspecified) | 6.7* | 102* | -89 | 0 | -30 | -104 | 112*
CC1Oc2ccccc2C=C1/C=N/NC(=O)c1ccccc1O (stereo unspecified) | 0 | 90* | -73 | -2 | -28 | -3 | 72*
COc1ccccc1NS(=O)(=O)c1ccc(N/N=C(\C)C(C)C)c([N+](=O)[O-])c1 | 2 | 76* | 16 | 1 | 6 | -31 | 55*
NC[C@@H]1O[C@H](C23CC4CC(CC(C4)C2)C3)Cc2c1ccc(O)c2O | 0 | 94* | 6 | 3 | 3 | -41 | -15
O=C(Nc1ccccc1)Nc1ccc(Cl)c([N+](=O)[O-])c1 | 0 | 101* | 11 | 0 | 4 | 10 | 99*
Cc1ccc(C(=O)N2CCC(Oc3cccnc3)CC2)cc1 | / | / | -5 | / | -5 | / | /
O=C(Cn1nc(-c2ccccc2)ccc1=O)NCCc1ccccc1F | / | / | -5 | / | -1 | / | /
Cc1ccc(C2CC2C(=O)NNC(=S)Nc2ccc(Cl)cc2)cc1 (stereo unspecified) | 0 | 53* | 18 | -4 | 5 | -3 | 73*
Cn1c(N=Nc2ccc(N3CCOCC3)cc2)[n+](C)c2ccccc21 | 1 | 81* | 6 | 0 | 4 | -3 | 25*
CCC[C@H]1[C@@H](NC(=O)C(c2ccccc2)c2ccccc2)CC[C@@]23CCCN2C(=O)CCC[C@@H]13 | / | / | 0 | / | 0 | / | /
C[C@H](O)[C@@H]1CN2CCc3c([nH]c4c(-c5ccccc5)cccc34)[C@@H]2C[C@@H]1N(C)CC1CCCCC1 | / | / | -30 | / | -10 | / | /
COC(=O)c1ccc(N/C(=N/S(=O)(=O)c2ccccc2)c2ccccc2)cc1 | 1 | 3 | 3 | 0 | 1 | -21 | /
O=C(Nc1ccc(Cl)c(Cl)c1)Nc1ccccc1C(=O)O | 0 | 28 | -40 | 2 | -13 | 0 | /
Fc1cccc(NC(=S)NNc2c3ccccc3nc3ccccc23)c1 | 0 | 92* | i | -1 | -351 | 5 | 46*
CCCCN1C2=NC(c3ccccc3)CN2c2ccccc21 (stereo unspecified) | 0 | 7 | -1 | 2 | 1 | / | /
CC(=O)Nc1ccc(C)c([N+](=O)[O-])c1 | 0 | -1 | -2 | -1 | -3 | 2 | /
SMILES | aDG glyco up | MPTP inh | ADAM10 inh | V-ATPase pH | ADAM17 inh | Hep lipid drop | MPTP counter | others
CN(C)S(=O)(=O)c1ccc(NC(=O)CSc2nc3ccccc3n2-c2ccccc2)cc1 | 0 | -16 | 14 | 3 | 5 | 6 | /
CN1C(=O)C[C@@](C#N)(C(=O)N2CCCC2)[C@H]1c1ccccc1 | / | / | -3 | / | -2 | / | /
COC(=O)Cn1c(CN2CCC(Cc3ccccc3)CC2)nc2c1c(=O)n(C)c(=O)n2C | 0 | 56* | 1 | 3 | 4 | -13 | 103*
Cc1ccc(S(=O)(=O)N(C)C)cc1NC(=S)NC(C)CCCC(C)C (stereo unspecified) | 1 | 96* | 4 | 0 | 0 | -33 | 92*
O=C(c1ccccc1)n1ccc2ccc(-c3ccc4ccn(C(=O)c5ccccc5)c4c3)cc21 | / | / | -7 | / | -2 | / | /
Cc1ccc(NC(=O)c2ccccc2NS(=O)(=O)c2ccc(F)cc2)cc1S(=O)(=O)N1CCCCC1 | 1 | 95* | -31 | 3 | -15 | -56 | 84*
Cc1ccc(-c2csc3nc(-c4ccncc4)[nH]c(=O)c23)cc1 | 1 | 98* | -20 | 2 | -7 | 10 | 19 | MPTP abs DR=3*;MPTP counter DR=<2.5*
Cc1ccc(/C=N/Nc2ccnc3cc(Cl)ccc23)c(C)c1 | -1 | 64* | -4 | -1 | 0 | 26 | 92*
CCCCOCCCNc1ncnc2c1[nH]c1ccccc12 | 6 | 92* | -175 | 1 | -54 | -74 | 93*
O=[N+]([O-])c1cc(Cl)c2cccnc2c1O | 0 | -5 | 4 | 2 | 5 | 22 | /
CCOc1cc(N(CC)CC)ccc1/C=C(/C#N)c1nc2ccccc2[nH]1 | 0 | 82* | -21 | -3 | -7 | / | 54*
CC(NC(=S)NCc1ccc(F)cc1)C12CC3CC(CC(C3)C1)C2 (stereo unspecified) | 4 | 80* | 0 | 2 | 0 | 1 | 90*
O=[N+]([O-])c1ccc(NC(=S)NCCc2ccccc2)cc1 | 2 | 87* | 12 | 0 | 2 | 10 | 88*
N#CC(C#N)=C(Nc1ccc(F)cc1)SCc1cccc(F)c1 | 1 | 95* | 12 | -1 | 6 | -2 | 85*
Cc1csc(SCC(=O)c2c(N)n(CC(C)C)c(=O)n(C)c2=O)n1 | 1 | 51* | 3 | 5 | -2 | 3 | 15 | MPTP abs DR=i;MPTP counter DR=5.8*

From PubChem BioAssay
